High-throughput results (PubChem)
An excerpt weighted towards active compounds, which were near 2.9% of everything screened.
SENP8 block-1 – blocks human SENP8 cleavage of Nedd8 substrate | inhibition, % at 20 µM | 0.64% of 360,000 active | recombinant SENP8, Nedd8 substrate fluorescence | Q96LD8; in the data active means inhibition mostly above about 40%, no sharp cut-off; inactive means mostly below about 27%
HSP90 inh – inhibitors of HSP90 luciferase refolding in rabbit reticulocyte lysate. luciferase refolding luminescence, 3 h. inhibition, % at 5.6 µM. 0.91% of 290,000 active. AID 1789;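 active means inhibition above the screen-wide mean plus 3 SD, computed separately per campaign, cut at about 16% in these data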;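 further: 0% = DMSO wells and 100% = 60 µM geldanamycin wells; inhibitors lower the luminescence because luciferase stays unfolded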
SENP6 block – inhibitors of human SENP6 protease. Recombinant SENP6 catalytic domain, aminoluciferin luminescence. inhibition, % at 10 µM. 1.8% of 330,000 active. Q9GZR1;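 active means inhibition above about 50% at the single tested dose, limit read from the data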;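 further: plate controls were DMSO wells with enzyme for no effect and DMSO wells lacking enzyme for full effect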
Target sequence (Q9GZR1 628-1112 limits assumed): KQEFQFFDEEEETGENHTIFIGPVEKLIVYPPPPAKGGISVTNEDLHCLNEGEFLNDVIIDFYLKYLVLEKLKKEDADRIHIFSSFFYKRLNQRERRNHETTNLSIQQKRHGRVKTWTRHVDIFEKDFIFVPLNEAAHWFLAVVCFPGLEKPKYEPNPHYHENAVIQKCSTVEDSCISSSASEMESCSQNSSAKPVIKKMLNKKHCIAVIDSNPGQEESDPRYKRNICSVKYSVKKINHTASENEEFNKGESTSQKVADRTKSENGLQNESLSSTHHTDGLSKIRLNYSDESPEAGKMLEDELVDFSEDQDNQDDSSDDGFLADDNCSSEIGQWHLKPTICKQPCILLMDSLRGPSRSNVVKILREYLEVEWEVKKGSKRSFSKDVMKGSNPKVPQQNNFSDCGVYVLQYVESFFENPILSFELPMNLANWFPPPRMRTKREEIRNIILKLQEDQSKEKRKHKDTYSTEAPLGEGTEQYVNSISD
SENP1 inh – blocks the human SENP1 SUMO protease catalytic domain. Q9P0U3. recombinant SENP1 catalytic domain, CyPet-SUMO1-YPet FRET cleavage. inhibition, % at 10 µM. 0.21% of 360,000 active. AID 624204;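 active means inhibition at least 30% at 10 µM, raw YFP signal under a set limit, fluorescence ratio 0.5 to 1.5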;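 further: 0% = enzyme with DMSO and 100% = no enzyme wells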
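material = recombinant human SENP1 catalytic domain, His6-tagged | quantity = 20 pM enzyme | reagent = 25 nM SUMO1 FRET substrate | compound dosing = 10 µM single point, 0.5% DMSO | timing = 50 min enzyme reaction, room temperature, light-protected | detection = FRET, CFP and YFP emission | control set = no-enzyme low, enzyme-DMSO high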
SENP8 block-2 – blocks the human protease SENP8 | Q96LD8 | purified SENP8, Z-RLRGG-aminoluciferin cleavage, luminescence | inhibition, % at 10 µM | 1.2% of 330,000 active | AID 2540; in the data active means inhibition above about 50%
SENP7 inh – SENP7 protease inhibition; recombinant SENP7, Z-RLRGG-aminoluciferin luminescence, 40 min; 1.5% of 330,000 active; inhibition, % at 5 µM; AID 434973;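 active means inhibition above about 50% at the single test dose, limit read from the data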;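 further: plate controls were DMSO with enzyme for no effect and no enzyme buffer wells for full effect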
SENP8 conf – confirmation of human SENP8 protease inhibitors | inhibition, % at 12.5 µM | shares compounds with SENP7 inh | Recombinant SENP8, Z-RLRGG-aminoluciferin luminescence, 60 min | 40% of 6,200 active;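 active means mean inhibition across replicates above about 50%, limit read from the data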
SENP6 conf – human SENP6 inhibition, confirmed; shares compounds with SENP7 inh; recombinant SENP6, Z-RLRGG-aminoluciferin luminescence; inhibition, % at 12.5 µM; 58% of 6,200 active
SENP7 conf – human SENP7 inhibition, confirmed. recombinant SENP7, Z-RLRGG-aminoluciferin luminescence, 40 min. inhibition, % at 12.5 µM. AID 488917. 69% of 6,200 active. shares compounds with SENP7 inh
Casp3 select – caspase-3 inhibition (SENP selectivity assay) | shares compounds with SENP7 inh | purified caspase-3, Z-DEVD-aminoluciferin luminescence, 60 min | inhibition, % at 12.5 µM | 60% of 6,200 active;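 active means mean inhibition above about 50%, limit read from the data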;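 further: plate controls were enzyme with DMSO for no effect and wells without caspase-3 for full effect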
Target sequence (P42574 28-227 limits assumed): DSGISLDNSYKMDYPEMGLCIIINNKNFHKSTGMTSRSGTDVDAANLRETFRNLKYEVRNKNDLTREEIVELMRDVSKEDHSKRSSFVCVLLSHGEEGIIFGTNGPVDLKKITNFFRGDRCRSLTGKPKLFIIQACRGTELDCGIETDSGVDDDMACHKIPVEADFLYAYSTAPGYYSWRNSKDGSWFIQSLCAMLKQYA
Luc interf – luminescence interference (SENP counter-screen); shares compounds with SENP7 inh; Pre-incubated SENP8/Z-RLRGG-aminoluciferin, luciferase luminescence interference; inhibition, % at 12.5 µM; 39% of 6,200 active; AID 488919;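 active means mean inhibition above about 50% when retested at one dose, limit read from the data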;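 further: plate controls were DMSO wells with completed reaction for no effect and substrate without enzyme for full effect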
* hit, by the source's call; i = inactive; . = no result given.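 How the source made its calls, unless noted: active means mean inhibition above about 50% in the one-dose retest (limit read from the data); inactive means the rest.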

SMILES | SENP8 block-1 | HSP90 inh | SENP6 block | SENP1 inh | SENP8 block-2 | SENP7 inh | SENP8 conf | SENP6 conf | SENP7 conf | Casp3 select | Luc interf
Cc1[nH]n(C(N)=S)c(=O)c1N=Nc1ccc(Br)cc1 | 28 | 11 | 93* | 5 | 92* | 82* | -8 | 10 | 20 | 26 | -2
O=C(CNCc1ccc(Cl)cc1)Nc1cc(S(=O)(=O)N2CCCC2)ccc1Cl | -9 | . | . | -7 | . | . | . | . | . | . | .
C[C@H]1CN([C@@H](C)CO)C(=O)Cc2cc(NC(=O)Cn3cnnn3)ccc2O[C@H]1CN(C)Cc1ccncc1 | 8 | . | -11 | 2 | 8 | -1 | . | . | . | . | .
CCOc1ccc(-c2cn(-c3ccccc3OC)c(=S)[nH]2)cc1 | -3 | 6 | 8 | -12 | 3 | 5 | . | . | . | . | .
Cc1ccccc1S(=O)(=O)N(C)C[C@@H]1OCc2cnnn2CCCC(=O)N([C@@H](C)CO)C[C@H]1C | 14 | . | . | 1 | . | . | . | . | . | . | .
O=C(Nc1ccccc1C(=O)Nc1ccc(Br)cn1)c1ccccc1Cl | -11 | . | -7 | 0 | -5 | 0 | . | . | . | . | .
C/C(=N\Nc1nc(-c2ccccc2O)nc2ccccc12)c1ccccc1 | 18 | 0 | -31 | 3 | -13 | -2 | . | . | . | . | .
Cc1nc2cc(-c3ccccc3)sc2c(=O)n1N | -9 | 49* | 96* | 2 | 96* | 99* | 98* | 99* | 102* | 98* | 97*
CC(C)Cn1c(N)c(C(=O)NCC2CCCO2)c2nc3ccccc3nc21 (centres undefined) | -455 | 10 | 76* | -20 | 76* | -2 | 5 | 16 | 6 | -2 | -3
COC1CC(N)C2OC(c3ccccc3)OCC2O1 (centres undefined) | 21 | . | . | 0 | . | . | . | . | . | . | .
CCOc1ccc(N(C(=O)CNC(=O)c2ccco2)C(C(=O)NC2CCCC2)c2cccnc2)cc1 (centres undefined) | 8 | 7 | -4 | 1 | -2 | 0 | . | . | . | . | .
COc1cccc(NC(=O)Nc2nccc(C)n2)c1 | 1 | 2 | 58* | 3 | 31 | 55* | 30 | 32 | 71* | 76* | 34
COc1ccc(/C=C2/SC(=S)N(CC(=O)O)C2=O)cc1OCc1ccc(Cl)cc1 | -16 | -4 | 0 | -30 | -5 | 5 | . | . | . | . | .
COc1ccccc1-c1coc2cc(O)cc(O)c2c1=O | 17 | -4 | -18 | -1 | -3 | 0 | . | . | . | . | .
COc1ccc(C(=O)N/N=C/C(=O)c2ccccc2)cc1 | 6 | 7 | 80* | -2 | 58* | 84* | 32 | 72* | 92* | 79* | 30
COc1cc(OC)cc(C(=O)Nc2ccc([N+](=O)[O-])cn2)c1 | 5 | 3 | 50 | -1 | 25 | 81* | 9 | 11 | 24 | 46 | 12
Cc1ccc(S(=O)(=O)NC(C)CCc2ccccc2)cc1C(N)=O (centres undefined) | 6 | -1 | 2 | 0 | -5 | -13 | . | . | . | . | .
Cc1[nH]c(=O)c(Cc2ccccc2)c(O)c1C#N | 13 | . | -13 | 3 | -5 | 3 | . | . | . | . | .
CCOC(=O)c1cc(C#N)c(SC(C)C(=O)NC2CCCCC2)nc1C (centres undefined) | -15 | . | 2 | -1 | 6 | -9 | . | . | . | . | .
O=[N+]([O-])c1ccc(-c2nc(-c3ccncc3)no2)cc1 | 38 | 1 | 10 | 0 | 2 | 6 | . | . | . | . | .
Cc1ccc2nc(NC(=O)c3ccccc3F)sc2c1 | -34 | 8 | 86* | 0 | 81* | 91* | 22 | 76* | 50* | 64* | 7
CCN(CC)S(=O)(=O)c1ccc(C)c(NC(=O)COC(=O)C=C(C)C)c1 | 27 | 0 | 56* | 0 | -5 | 6 | -6 | -9 | -3 | 6 | 3
COc1ccc2c(c1OC)C(=O)N1c3ccccc3SC21 (centres undefined) | -307 | 0 | 50* | -1 | 28 | 12 | 40 | 37 | 78* | 58* | 29
CCOc1ccc2nc(NC(=O)c3ccccn3)sc2c1 | -91 | 7 | 97* | 2 | 94* | 98* | 41 | 78* | 85* | 87* | 26
N/C(=N\OC(=O)c1ccc(F)cc1)c1nonc1N | 26 | 1 | 96* | 1 | 94* | 98* | 98* | 98* | 102* | 98* | 87*
SMILES | SENP8 block-1 | HSP90 inh | SENP6 block | SENP1 inh | SENP8 block-2 | SENP7 inh | SENP8 conf | SENP6 conf | SENP7 conf | Casp3 select | Luc interf
COc1ccc(S(=O)(=O)NNC(=O)C23CC4CC(CC(C4)C2)C3)cc1[N+](=O)[O-] | 26 | . | -14 | 1 | -9 | 17 | . | . | . | . | .
c1ccc(CSc2nc3ncccn3n2)cc1 | -5 | . | 6 | -1 | 0 | -2 | . | . | . | . | .
O=C(Nc1ccc2c(c1)CCC2)c1ccccc1F | 33 | 9 | 92* | 0 | 70* | 80* | 11 | 86* | 99* | 85* | 85*
O=C(COC(=O)c1ccc(OC(F)F)cc1)NCC1CCCO1 (centres undefined) | 11 | . | . | 4 | . | . | . | . | . | . | .
COc1cccc(NC(=O)NCc2ccccn2)c1 | 9 | 1 | 0 | 0 | -4 | -7 | . | . | . | . | .
O=C(CC1C[C@H](C(=O)N2CCOCC2)[C@@]2(CCC3CCCC3)c3[nH]c4ccccc4c3CCN2C1=O)NCc1cccc(C(F)(F)F)c1 (some centres undefined) | -6 | . | . | -1 | . | . | . | . | . | . | .
O=C1OCCOC2CCCc3oc(C4=CCCCC4)c1c32 (centres undefined) | -72 | . | . | 0 | . | . | . | . | . | . | .
COc1ccc(C2=NN(S(C)(=O)=O)C(c3cccs3)C2)cc1 (centres undefined) | 11 | 0 | -10 | 0 | 30 | 46 | . | . | . | . | .
COc1cc(C#Cc2ccc3cc(CCO)oc(=O)c3c2)cc(OC)c1 | i | . | 84* | 0 | 80* | 85* | 81* | 83* | 95* | 61* | 65*
Cc1ccc(C)c(NC(=S)Nc2cccc3cnccc23)c1 | -95 | 4 | 79* | -6 | 77* | 54* | 12 | 17 | 2 | 3 | -2
COc1ccccc1NC(=O)Nc1cccc(C(=O)O)c1 | -5 | 2 | 60* | 3 | 30 | 44 | 56* | 52* | 80* | 77* | 63*
CC(C)C[C@@H]1CN(CCCC[C@H]2CNC(=O)C(=O)N2CCC2CCCCC2)C(=O)C(=O)N1Cc1ccccc1 | -2 | . | . | -3 | . | . | . | . | . | . | .
O=C1/C(=C/c2cccc(F)c2)Oc2cc(O)ccc21 | -256 | -3 | 52* | -19 | 36 | 47 | 70* | 64* | 81* | 44 | 34
